# What was measured:
# [1] = Selectivity ratio of IC50 for recombinant PTP1B (unknown origin) to IC50 for recombinant Mycobacterium tuberculosis PTPB
# [2] = target: T1, Tyrosine-protein phosphatase non-receptor type 11 (Homo sapiens, UniProt Q06124); assay: Inhibition of recombinant SHP2 (unknown origin) using pNPP as substrate by spectrophotometric method
# T1 sequence (Q06124 whole entry): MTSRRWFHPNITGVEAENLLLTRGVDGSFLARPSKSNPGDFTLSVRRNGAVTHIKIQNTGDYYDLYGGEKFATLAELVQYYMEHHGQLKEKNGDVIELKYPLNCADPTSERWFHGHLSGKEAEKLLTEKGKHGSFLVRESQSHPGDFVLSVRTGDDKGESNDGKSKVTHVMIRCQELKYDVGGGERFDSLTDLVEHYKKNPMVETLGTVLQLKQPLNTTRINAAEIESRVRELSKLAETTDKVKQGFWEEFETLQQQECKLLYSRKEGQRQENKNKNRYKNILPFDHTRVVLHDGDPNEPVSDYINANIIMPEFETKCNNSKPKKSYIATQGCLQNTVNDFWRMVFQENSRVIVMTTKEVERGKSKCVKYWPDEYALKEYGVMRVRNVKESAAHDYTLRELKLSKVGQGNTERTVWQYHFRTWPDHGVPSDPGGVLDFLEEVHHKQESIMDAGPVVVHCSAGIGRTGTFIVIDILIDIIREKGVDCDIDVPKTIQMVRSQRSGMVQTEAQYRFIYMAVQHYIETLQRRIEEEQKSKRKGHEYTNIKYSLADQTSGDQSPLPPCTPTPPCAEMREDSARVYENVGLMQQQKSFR
# Method in brief: (§1)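 Recombinant PTP prepared in-house, assayed with pNPP substrate in 50 mM 3,3-dimethylglutarate buffer pH 7.0 containing 1 mM EDTA and 150 mM NaCl at 25 °C, in 96-well format. p-Nitrophenol product was quantified by absorbance at 405 nm. Non-enzymatic pNPP hydrolysis was corrected using a no-enzyme control.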
# [3] = Selectivity ratio of IC50 for recombinant SHP2 (unknown origin) to IC50 for recombinant Mycobacterium tuberculosis PTPB
# [4] = target: Tyrosine-protein phosphatase non-receptor type 13 (Homo sapiens, UniProt Q12923); assay: Inhibition of recombinant FAP1 (unknown origin) using pNPP as substrate by spectrophotometric method; method in brief: as §1
# Tyrosine-protein phosphatase non-receptor type 13, sequence (Q12923 whole entry): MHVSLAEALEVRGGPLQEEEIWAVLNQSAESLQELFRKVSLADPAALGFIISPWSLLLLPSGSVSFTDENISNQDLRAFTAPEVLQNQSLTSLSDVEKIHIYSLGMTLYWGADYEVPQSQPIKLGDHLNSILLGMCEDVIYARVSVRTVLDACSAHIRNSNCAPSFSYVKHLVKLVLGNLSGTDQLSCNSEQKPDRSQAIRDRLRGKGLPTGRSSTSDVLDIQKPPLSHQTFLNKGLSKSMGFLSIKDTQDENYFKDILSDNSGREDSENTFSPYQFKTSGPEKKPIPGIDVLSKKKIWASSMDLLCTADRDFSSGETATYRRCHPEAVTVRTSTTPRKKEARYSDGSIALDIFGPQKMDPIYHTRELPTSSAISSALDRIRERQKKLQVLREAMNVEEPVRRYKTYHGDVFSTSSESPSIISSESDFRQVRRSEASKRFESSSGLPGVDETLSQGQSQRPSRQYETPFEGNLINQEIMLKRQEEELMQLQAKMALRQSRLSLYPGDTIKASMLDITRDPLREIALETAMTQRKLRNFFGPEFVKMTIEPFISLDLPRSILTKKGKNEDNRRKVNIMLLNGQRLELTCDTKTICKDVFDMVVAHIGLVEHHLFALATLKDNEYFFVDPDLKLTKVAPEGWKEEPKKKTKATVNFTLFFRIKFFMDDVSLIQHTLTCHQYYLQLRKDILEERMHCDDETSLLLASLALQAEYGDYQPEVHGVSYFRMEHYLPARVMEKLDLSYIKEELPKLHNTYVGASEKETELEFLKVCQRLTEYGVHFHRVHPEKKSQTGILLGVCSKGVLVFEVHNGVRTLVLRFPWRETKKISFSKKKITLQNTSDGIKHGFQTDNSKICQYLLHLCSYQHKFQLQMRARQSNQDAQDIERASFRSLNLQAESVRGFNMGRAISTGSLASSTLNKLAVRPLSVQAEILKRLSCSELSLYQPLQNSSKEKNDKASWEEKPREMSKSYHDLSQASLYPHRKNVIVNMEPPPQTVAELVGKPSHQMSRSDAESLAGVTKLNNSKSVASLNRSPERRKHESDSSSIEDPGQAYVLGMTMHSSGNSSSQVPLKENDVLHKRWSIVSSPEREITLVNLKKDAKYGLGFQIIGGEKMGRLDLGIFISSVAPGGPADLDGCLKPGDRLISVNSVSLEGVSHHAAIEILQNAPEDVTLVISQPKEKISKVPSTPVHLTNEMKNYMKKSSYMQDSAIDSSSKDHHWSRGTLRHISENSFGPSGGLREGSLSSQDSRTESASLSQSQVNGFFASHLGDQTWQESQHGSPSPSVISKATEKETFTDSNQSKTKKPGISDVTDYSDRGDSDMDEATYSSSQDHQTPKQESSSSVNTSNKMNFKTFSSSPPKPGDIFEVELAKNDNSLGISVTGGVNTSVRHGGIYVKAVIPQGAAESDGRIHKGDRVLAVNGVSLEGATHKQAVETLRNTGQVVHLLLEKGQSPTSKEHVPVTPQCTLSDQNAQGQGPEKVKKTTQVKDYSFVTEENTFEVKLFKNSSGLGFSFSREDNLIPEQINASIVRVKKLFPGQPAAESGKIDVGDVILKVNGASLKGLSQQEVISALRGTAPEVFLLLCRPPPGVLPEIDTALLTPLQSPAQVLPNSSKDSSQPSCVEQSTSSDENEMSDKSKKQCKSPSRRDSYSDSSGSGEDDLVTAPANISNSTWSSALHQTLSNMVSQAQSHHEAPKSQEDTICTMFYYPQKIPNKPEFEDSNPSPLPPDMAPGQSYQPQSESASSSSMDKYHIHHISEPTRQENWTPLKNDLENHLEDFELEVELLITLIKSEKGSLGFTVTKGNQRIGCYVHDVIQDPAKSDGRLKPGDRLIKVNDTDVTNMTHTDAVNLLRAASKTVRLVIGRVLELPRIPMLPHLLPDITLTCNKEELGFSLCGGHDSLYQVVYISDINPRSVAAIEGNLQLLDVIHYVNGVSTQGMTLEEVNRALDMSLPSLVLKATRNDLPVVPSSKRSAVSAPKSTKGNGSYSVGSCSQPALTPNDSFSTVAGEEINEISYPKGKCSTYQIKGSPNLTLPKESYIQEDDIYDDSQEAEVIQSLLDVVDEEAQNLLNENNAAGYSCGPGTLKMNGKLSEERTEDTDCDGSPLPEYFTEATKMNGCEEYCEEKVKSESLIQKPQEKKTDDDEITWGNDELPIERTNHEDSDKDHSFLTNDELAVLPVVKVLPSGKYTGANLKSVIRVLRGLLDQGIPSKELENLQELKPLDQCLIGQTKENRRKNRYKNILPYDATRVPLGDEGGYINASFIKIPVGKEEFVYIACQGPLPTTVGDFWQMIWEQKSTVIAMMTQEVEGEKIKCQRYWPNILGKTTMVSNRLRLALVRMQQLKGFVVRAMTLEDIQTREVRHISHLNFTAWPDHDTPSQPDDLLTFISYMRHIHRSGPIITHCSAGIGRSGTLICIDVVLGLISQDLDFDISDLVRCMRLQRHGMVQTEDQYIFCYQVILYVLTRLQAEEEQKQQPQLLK
# [5] = target: T2, Tyrosine-protein phosphatase non-receptor type 1 (Homo sapiens, UniProt P18031); assay: Inhibition of recombinant PTP1B (unknown origin) using pNPP as substrate by spectrophotometric method; method in brief: as §1
# T2 sequence (P18031 whole entry): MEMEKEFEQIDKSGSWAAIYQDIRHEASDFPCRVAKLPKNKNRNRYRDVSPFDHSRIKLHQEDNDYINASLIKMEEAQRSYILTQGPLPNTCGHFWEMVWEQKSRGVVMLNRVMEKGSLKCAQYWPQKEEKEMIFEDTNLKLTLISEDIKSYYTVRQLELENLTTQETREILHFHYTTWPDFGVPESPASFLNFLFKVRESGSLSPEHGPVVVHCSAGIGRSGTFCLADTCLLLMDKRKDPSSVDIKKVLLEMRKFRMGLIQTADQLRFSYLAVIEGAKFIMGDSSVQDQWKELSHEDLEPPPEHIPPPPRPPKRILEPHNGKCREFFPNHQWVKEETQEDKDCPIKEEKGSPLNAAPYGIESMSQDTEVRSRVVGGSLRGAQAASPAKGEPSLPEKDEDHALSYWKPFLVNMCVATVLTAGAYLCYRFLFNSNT
# [6] = Selectivity ratio of IC50 for recombinant FAP1 (unknown origin) to IC50 for recombinant Mycobacterium tuberculosis PTPB
# [7] = Selectivity ratio of IC50 for recombinant CD45 (unknown origin) to IC50 for recombinant Mycobacterium tuberculosis PTPB
# [8] = target: T3, Tyrosine-protein phosphatase non-receptor type 22 (Homo sapiens, UniProt Q9Y2R2); assay: Inhibition of recombinant LYP (unknown origin) using pNPP as substrate by spectrophotometric method; method in brief: as §1
# T3 sequence (Q9Y2R2 whole entry): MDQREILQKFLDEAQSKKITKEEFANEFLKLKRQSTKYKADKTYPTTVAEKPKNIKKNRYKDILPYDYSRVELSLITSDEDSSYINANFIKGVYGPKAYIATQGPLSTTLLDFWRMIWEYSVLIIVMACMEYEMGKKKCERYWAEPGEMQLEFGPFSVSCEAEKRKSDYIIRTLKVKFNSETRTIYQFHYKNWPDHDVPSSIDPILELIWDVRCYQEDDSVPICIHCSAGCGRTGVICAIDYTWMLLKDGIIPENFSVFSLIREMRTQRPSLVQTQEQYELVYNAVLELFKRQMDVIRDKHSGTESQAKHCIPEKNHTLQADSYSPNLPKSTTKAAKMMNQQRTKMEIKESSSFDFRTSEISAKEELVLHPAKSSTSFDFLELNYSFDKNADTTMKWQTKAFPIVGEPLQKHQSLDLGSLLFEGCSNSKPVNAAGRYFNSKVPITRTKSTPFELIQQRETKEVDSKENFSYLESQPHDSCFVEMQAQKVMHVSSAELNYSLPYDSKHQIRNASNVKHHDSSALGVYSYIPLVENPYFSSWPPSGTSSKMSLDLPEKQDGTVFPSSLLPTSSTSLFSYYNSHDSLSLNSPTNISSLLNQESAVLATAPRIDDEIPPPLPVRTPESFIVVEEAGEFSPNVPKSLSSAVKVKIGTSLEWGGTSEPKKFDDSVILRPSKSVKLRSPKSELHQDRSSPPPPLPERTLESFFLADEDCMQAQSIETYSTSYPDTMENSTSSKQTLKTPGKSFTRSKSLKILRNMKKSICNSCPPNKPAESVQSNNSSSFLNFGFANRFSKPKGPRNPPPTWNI
# [9] = Inhibition of recombinant Mycobacterium tuberculosis PTPB using pNPP as substrate by spectrophotometric method
# Method in brief: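 Recombinant enzyme made in-house. Substrate pNPP in 50 mM 3,3-dimethylglutarate buffer, pH 7.0, with 1 mM EDTA and 150 mM NaCl, at 25 °C, screened in 96-well format. p-Nitrophenol product read at 405 nm. Non-enzymatic pNPP hydrolysis was corrected using a control without enzyme.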
# [10] = Selectivity ratio of IC50 for recombinant LYP (unknown origin) to IC50 for recombinant Mycobacterium tuberculosis PTPB
smiles,measurement,setting,value
Cc1ccc(S(=O)(=O)NNC(=O)COc2ccc3cc(C(O)(C(F)(F)F)C(F)(F)F)c(O)cc3c2)cc1,Ratio IC50,[1],> 7
same,IC50,[2],20.3 µM
same,Ratio IC50,[3],> 7
same,IC50,[4],14.9 µM
same,IC50,[5],> 20 µM
same,Ratio IC50,[6],> 7
same,Ratio IC50,[7],> 7
same,IC50,[8],15.4 µM
same,IC50,[9],2.3 µM
same,Ratio IC50,[10],> 7
